This is an account of results in ChEMBL document CHEMBL1770107, “Design and synthesis of antifungal benzoheterocyclic derivatives by scaffold hopping” (2011).

Values after ≈ are worked out from the molar mass of the structure shown.

Format in all cases: functional
For assay [1], the system named is Cryptococcus neoformans. Briefly: Antimicrobial activity against Cryptococcus neoformans after 72 hrs by NCCLS method. In outline: (§1)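 Broth serial-dilution MIC in 96-well plates, RPMI 1640 buffered with 0.165 M MOPS. Strains from ATCC or clinical isolates; fluconazole reference. MIC = lowest concentration giving ≥80% growth inhibition (turbidity) versus drug-free control. Read at 24 h for Candida spp., 72 h for C. neoformans, 7 days for filamentous fungi.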

Assay [2] has as its system Aspergillus fumigatus. Briefly: Antimicrobial activity against Aspergillus fumigatus after 7 days by NCCLS method. The conditions noted are these: 168 h. The procedure, abridged: as §1
The subject of assay [3] is Candida parapsilosis. Briefly: Antimicrobial activity against Candida parapsilosis after 24 hrs by NCCLS method. To be noted: Lodderomyces parapsilosis. In outline:
as §1

Assay [4] concerns Candida albicans. Briefly: Antimicrobial activity against Candida albicans after 24 hrs by NCCLS method. The procedure, abridged:
as §1

Assay [5] concerns Candida tropicalis. Briefly: Antimicrobial activity against Candida tropicalis after 24 hrs by NCCLS method. The procedure, abridged: as §1
Assay [6] concerns Pichia kudriavzevii. Briefly: Antimicrobial activity against Candida krusei after 24 hrs by NCCLS method. The procedure, abridged:
as §1

Assay [7] concerns Candida albicans. Briefly: Antimicrobial activity against fluconazole resistant Candida albicans clinical isolate after 24 hrs by NCCLS method. In outline: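 Broth serial dilution in RPMI 1640 buffered with 0.165 M MOPS; clinical isolate. MIC80 is the lowest concentration giving 80% or greater turbidity reduction relative to the drug-free growth control, read at 24 h for Candida. Fluconazole is the reference drug.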

Assay [8] deals with Trichophyton rubrum. Briefly: Antimicrobial activity against Trichophyton rubrum after 7 days by NCCLS method. The conditions noted are these: 168 h. The procedure, abridged: as §1
Assay [9] relates to Nannizzia gypsea. Briefly: Antimicrobial activity against Microsporum gypseum after 7 days by NCCLS method. The conditions noted are these: 168 h. In outline:
as §1

Broadly, the MIC80 is the lowest concentration that inhibits either 80% of growth or 80% of the strains tested, depending on the study. A high value points to lower susceptibility. As for `CCCCCCCN1CCc2c(c3cc(Cl)ccc3n2C)C1`, the MIC80 in assay [1], in assay [2], in assay [3], in assay [4], in assay [5] and in assay [6] was above 64 µg/mL throughout.
For `CCCCCCN1CCc2c(c3cc(C)ccc3n2C)C1`, the MIC80 is 64 µg/mL (≈ 225 µM) in assay [1]; 64 µg/mL (≈ 225 µM) in assay [2]; 64 µg/mL (≈ 225 µM) in assay [3]; 64 µg/mL (≈ 225 µM) in [4]; 64 µg/mL (≈ 225 µM) in assay [5]; 16 µg/mL (≈ 56.2 µM) in assay [6].
Turning to `CCCCCCCCN1CCc2c(c3cc(F)ccc3n2C)C1`, the MIC80 in assay [1] was above 64 µg/mL; in assay [2], above 64 µg/mL; in [3] it was 64 µg/mL (≈ 202 µM); in [4], 64 µg/mL (≈ 202 µM); in assay [5], above 64 µg/mL; in assay [6], above 64 µg/mL.
As to `CCCCCCNCc1nc2ccccc2s1`, the MIC80 in [1] is 64 µg/mL (≈ 258 µM); in assay [7], 64 µg/mL (≈ 258 µM); in assay [8] it was 64 µg/mL (≈ 258 µM); in assay [2], above 64 µg/mL; in assay [4] it was 64 µg/mL (≈ 258 µM); in assay [5], 64 µg/mL (≈ 258 µM). This compound also came in with an MIC80 in [9] of 64 µg/mL (≈ 258 µM).
With `CCCCCCCCn1cnc2ccc(C)cc2c1=O`, the MIC80 in assay [1], in assay [2], in [3], in [4], in assay [5] and in assay [6] was above 64 µg/mL each time.
`CCCCCCN1CCc2c(c3cc(Br)ccc3n2C)C1`: the MIC80 was above 64 µg/mL in [1]; 64 µg/mL (≈ 183 µM) in [2]; above 64 µg/mL in assay [3]; above 64 µg/mL in [4]; above 64 µg/mL in assay [5]; above 64 µg/mL in [6].
For `CCCCCCn1cnc2ccc(C)cc2c1=O`, the MIC80 in assay [1], in assay [2], in assay [3], in assay [4], in assay [5] and in [6] was above 64 µg/mL in each case.
`CCCCCCCN1CCc2c(c3cc(Br)ccc3n2C)C1`: the MIC80 in assay [1] was 64 µg/mL (≈ 176 µM); in assay [2] it was above 64 µg/mL; in assay [3], 64 µg/mL (≈ 176 µM); in [4] it was above 64 µg/mL; in [5] it was above 64 µg/mL; in [6], above 64 µg/mL.
Regarding `CCCCCCN1CCc2c(c3cc(F)ccc3n2C)C1`, the MIC80 in [1], in assay [2], in assay [3], in assay [4], in assay [5] and in [6] was above 64 µg/mL throughout.
Turning to `CCCCCCCN1CCc2c(c3cc(I)ccc3n2C)C1`, the MIC80 was above 64 µg/mL in [1]; above 64 µg/mL in assay [2]; 64 µg/mL (≈ 156 µM) in [3]; above 64 µg/mL in assay [4]; above 64 µg/mL in assay [5]; above 64 µg/mL in [6].
As for `CCCCCCCCNCc1nc2ccccc2o1`, the MIC80 in assay [1] was 1 µg/mL (≈ 3.84 µM); in assay [7] it was 64 µg/mL (≈ 246 µM); in assay [8] it was 4 µg/mL (≈ 15.4 µM); in assay [2] it was 32 µg/mL (≈ 123 µM); in assay [4] it was 64 µg/mL (≈ 246 µM); in assay [5] it was 16 µg/mL (≈ 61.4 µM). The same compound had an MIC80 in assay [9] of 8 µg/mL (≈ 30.7 µM).
Take `CCCCCCCn1cnc2ccc(C)cc2c1=O`: the MIC80 in [1] is above 64 µg/mL; in assay [2], 64 µg/mL (≈ 248 µM); in assay [3] it was above 64 µg/mL; in assay [4], above 64 µg/mL; in [5] it was above 64 µg/mL; in assay [6], above 64 µg/mL.
As to `CCCCCCCCN1CCc2c(c3cc(I)ccc3n2C)C1`, the MIC80 in assay [1] was above 64 µg/mL; in assay [2] it was above 64 µg/mL; in [3] it was 16 µg/mL (≈ 37.7 µM); in assay [4], 64 µg/mL (≈ 151 µM); in assay [5], above 64 µg/mL; in assay [6] it was 64 µg/mL (≈ 151 µM).
Consider `CCCCCCCN1CCc2c(c3cc(C)ccc3n2C)C1`, for which the MIC80 was above 64 µg/mL in assay [1]; 16 µg/mL (≈ 53.6 µM) in assay [2]; 16 µg/mL (≈ 53.6 µM) in assay [3]; 16 µg/mL (≈ 53.6 µM) in assay [4]; 64 µg/mL (≈ 214 µM) in assay [5]; 64 µg/mL (≈ 214 µM) in [6].
With `CCCCCCCCNCc1nc2ccccc2s1`, the MIC80 in assay [1] was 16 µg/mL (≈ 57.9 µM); in assay [7], above 64 µg/mL; in assay [8] it was 16 µg/mL (≈ 57.9 µM); in assay [2], above 64 µg/mL; in assay [4], 64 µg/mL (≈ 232 µM); in assay [5] it was 64 µg/mL (≈ 232 µM). The MIC80 in assay [9] stood at 64 µg/mL (≈ 232 µM).
`CCCCCCCCN1CCc2c(c3cc(Br)ccc3n2C)C1`: the MIC80 in [1] is 64 µg/mL (≈ 170 µM); in assay [2] it was above 64 µg/mL; in [3], 16 µg/mL (≈ 42.4 µM); in assay [4], 64 µg/mL (≈ 170 µM); in assay [5], above 64 µg/mL; in [6], above 64 µg/mL.
On to `CCCCCCCCN1CCc2c(c3cc(C)ccc3n2C)C1`, for which the MIC80 in assay [1] was above 64 µg/mL; in [2], 16 µg/mL (≈ 51.2 µM); in [3], 16 µg/mL (≈ 51.2 µM); in assay [4], 16 µg/mL (≈ 51.2 µM); in assay [5] it was 64 µg/mL (≈ 205 µM); in assay [6], 64 µg/mL (≈ 205 µM).
Consider `CCCCCCN1CCc2c(c3cc(I)ccc3n2C)C1`, for which the MIC80 is above 64 µg/mL in assay [1]; above 64 µg/mL in [2]; 64 µg/mL (≈ 161 µM) in assay [3]; above 64 µg/mL in [4]; above 64 µg/mL in assay [5]; above 64 µg/mL in assay [6].
For `CCCCCCCCN1CCc2c(c3cc(Cl)ccc3n2C)C1`, the MIC80 was above 64 µg/mL in [1]; above 64 µg/mL in [2]; 64 µg/mL (≈ 192 µM) in assay [3]; above 64 µg/mL in [4]; above 64 µg/mL in assay [5]; 64 µg/mL (≈ 192 µM) in assay [6].
On to `CCCCCCNCc1nc2ccccc2[nH]1`, for which the MIC80 in assay [1] was above 64 µg/mL; in assay [7], above 64 µg/mL; in assay [8], 64 µg/mL (≈ 277 µM); in [2] it was above 64 µg/mL; in [4], 1 µg/mL (≈ 4.32 µM); in assay [5], above 64 µg/mL. Moreover, the MIC80 in [9] is above 64 µg/mL.
For the compound `CCCCCCCCNCc1nc2ccccc2[nH]1`, the MIC80 in assay [1] is 16 µg/mL (≈ 61.7 µM); in assay [7], 16 µg/mL (≈ 61.7 µM); in assay [8], 16 µg/mL (≈ 61.7 µM); in assay [2] it was 32 µg/mL (≈ 123 µM); in [4], above 64 µg/mL; in assay [5], 16 µg/mL (≈ 61.7 µM). In [9], this compound returned an MIC80 of 16 µg/mL (≈ 61.7 µM).
Turning to `CCCCCCCNCc1nc2ccccc2s1`, the MIC80 in assay [1] was 64 µg/mL (≈ 244 µM); in assay [7] it was 32 µg/mL (≈ 122 µM); in [8], 16 µg/mL (≈ 61 µM); in [2], above 64 µg/mL; in assay [4], 64 µg/mL (≈ 244 µM); in assay [5], 64 µg/mL (≈ 244 µM). The MIC80 in assay [9] worked out at 16 µg/mL (≈ 61 µM).
Turning to `CCCCCCNCc1nc2ccccc2o1`, the MIC80 in [1] was 64 µg/mL (≈ 275 µM); in assay [7], above 64 µg/mL; in assay [8] it was 16 µg/mL (≈ 68.9 µM); in assay [2], above 64 µg/mL; in assay [4] it was 64 µg/mL (≈ 275 µM); in [5], 64 µg/mL (≈ 275 µM). In assay [9], this compound showed an MIC80 of 16 µg/mL (≈ 68.9 µM).
With `OC(Cn1cncn1)(Cn1cncn1)c1ccc(F)cc1F` [FLUCONAZOLE], the MIC80 in [1] was 1 µg/mL (≈ 3.27 µM); in assay [8], 4 µg/mL (≈ 13.1 µM); in [2], above 64 µg/mL; in assay [3], 1 µg/mL (≈ 3.27 µM); in assay [4], 1 µg/mL (≈ 3.27 µM); in assay [5] it was 1 µg/mL (≈ 3.27 µM). Besides, the MIC80 was 16 µg/mL (≈ 52.2 µM) in [9] and 0.5 µg/mL (≈ 1.63 µM) in [6].
In the case of `CCCCCCCNCc1nc2ccccc2o1`, the MIC80 in assay [1] was 16 µg/mL (≈ 64.9 µM); in assay [7] it was 64 µg/mL (≈ 260 µM); in assay [8] it was 16 µg/mL (≈ 64.9 µM); in [2], 64 µg/mL (≈ 260 µM); in assay [4], 64 µg/mL (≈ 260 µM); in [5], 64 µg/mL (≈ 260 µM). In [9], this compound had an MIC80 of 16 µg/mL (≈ 64.9 µM).
For `CCCCCCN1CCc2c(c3cc(Cl)ccc3n2C)C1`, the MIC80 in [1] was above 64 µg/mL; in assay [2], 64 µg/mL (≈ 210 µM); in assay [3], above 64 µg/mL; in assay [4], above 64 µg/mL; in [5] it was above 64 µg/mL; in assay [6], 64 µg/mL (≈ 210 µM).
For the compound `CCCCCCCNCc1nc2ccccc2[nH]1`, the MIC80 in [1] is 64 µg/mL (≈ 261 µM); in assay [7], 32 µg/mL (≈ 130 µM); in [8], 64 µg/mL (≈ 261 µM); in assay [2] it was above 64 µg/mL; in assay [4] it was above 64 µg/mL; in [5] it was above 64 µg/mL. The compound further displayed an MIC80 in assay [9] above 64 µg/mL.
Take `CCCCCCCN1CCc2c(c3cc(F)ccc3n2C)C1`: the MIC80 is above 64 µg/mL in assay [1]; 64 µg/mL (≈ 212 µM) in [2]; 64 µg/mL (≈ 212 µM) in [3]; 64 µg/mL (≈ 212 µM) in assay [4]; above 64 µg/mL in assay [5]; above 64 µg/mL in assay [6].
